Measurements taken from ChEMBL document CHEMBL1157745, “Structure-based discovery of A2A adenosine receptor ligands” (J Med Chem, 2010).
The source made the active and inactive calls. No cut-off for these calls is given here.

Tests used:
[1] = target: T1, Adenosine receptor A3 (Homo sapiens) (UniProt P0DMS8); test: Displacement of [125I]I-AB-MECA from human recombinant adenosine A3 receptor expressed in CHO cells at 20 uM after 60 mins by gamma counting
T1 sequence (whole entry): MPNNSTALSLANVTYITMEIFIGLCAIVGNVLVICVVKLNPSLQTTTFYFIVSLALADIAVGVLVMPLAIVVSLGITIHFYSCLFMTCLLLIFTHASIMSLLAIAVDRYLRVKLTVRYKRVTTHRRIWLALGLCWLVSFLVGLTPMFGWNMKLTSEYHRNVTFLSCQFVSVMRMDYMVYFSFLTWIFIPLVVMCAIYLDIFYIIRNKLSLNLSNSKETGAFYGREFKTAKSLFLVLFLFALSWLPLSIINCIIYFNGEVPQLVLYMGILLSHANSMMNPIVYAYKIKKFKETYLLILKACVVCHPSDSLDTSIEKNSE

[2] = target: T2, Adenosine receptor A1 (Homo sapiens) (UniProt P30542); test: Displacement of [3H]R-PIA from human recombinant adenosine A1 receptor expressed in CHO cells at 20 uM after 60 mins by scintillation counting; type: cell-based
T2 sequence (whole entry): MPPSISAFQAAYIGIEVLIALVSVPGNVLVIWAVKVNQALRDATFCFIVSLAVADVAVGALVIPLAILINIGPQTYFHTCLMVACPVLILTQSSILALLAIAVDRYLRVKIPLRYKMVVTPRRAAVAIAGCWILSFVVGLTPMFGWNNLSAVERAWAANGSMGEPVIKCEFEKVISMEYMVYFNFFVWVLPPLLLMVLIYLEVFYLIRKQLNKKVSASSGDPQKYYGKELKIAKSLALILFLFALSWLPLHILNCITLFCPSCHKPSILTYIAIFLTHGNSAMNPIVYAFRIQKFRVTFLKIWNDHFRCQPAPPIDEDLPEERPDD

Adenosine receptor A2a = Adenosine receptor A2a (Homo sapiens, UniProt P29274); test: Displacement of [3H]CGS21680 from human recombinant adenosine A2A receptor expressed in HEK293 cells after 60 mins by scintillation counting; type: cell-based
[3] = target: Cruzipain (Trypanosoma cruzi) (UniProt P25779); test: Inhibition of Trypanosoma cruzi cruzain at 10 uM preincubated for 5 mins before substrate addition by spectrophotometry; conditions: in the assay text read “spectrofluorimetry” for “spectrophotometry”
How it was run: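 Enzyme (0.8 nM) preincubated with compound 5 min in 100 mM sodium acetate pH 5.5, 5 mM DTT, with and without 0.1% Triton X-100; started with Z-FR-AMC (2.5 μM final, enzyme 0.4 nM final), 0.5% DMSO; fluorescence ex 355/em 460 nm over 5 min; duplicates, DMSO controls.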

[4] = Inhibition of beta-lactamase AmpC preincubated for 5 mins before substrate addition by spectrophotometry
How it was run: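 In 50 mM potassium phosphate pH 7.0, 1 nM enzyme incubated 5 min with compound at 10 μM (0.1% DMSO); CENTA added to 92 μM final; absorbance at 405 nm followed for 5 min; duplicates with DMSO controls.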

[5] = Colloidal aggregation at 10 uM by dynamic light scattering assay; type: physicochemical
How it was run: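 Compounds diluted from concentrated DMSO stocks into filtered 50 mM KPi, pH 7.0; particle formation checked by dynamic light scattering with 826.6 nm laser at 100% power, detector angle 90°.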

Homo sapiens [6] = organism: Homo sapiens; test: Selectivity ratio of Ki for human recombinant adenosine A1 receptor to KI for human recombinant adenosine A2A receptor
Homo sapiens [7] = organism: Homo sapiens; test: Selectivity ratio of Ki for human recombinant adenosine A3 receptor to KI for human recombinant adenosine A2A receptor

Adenosine receptor A2a, sequence (P29274 whole entry): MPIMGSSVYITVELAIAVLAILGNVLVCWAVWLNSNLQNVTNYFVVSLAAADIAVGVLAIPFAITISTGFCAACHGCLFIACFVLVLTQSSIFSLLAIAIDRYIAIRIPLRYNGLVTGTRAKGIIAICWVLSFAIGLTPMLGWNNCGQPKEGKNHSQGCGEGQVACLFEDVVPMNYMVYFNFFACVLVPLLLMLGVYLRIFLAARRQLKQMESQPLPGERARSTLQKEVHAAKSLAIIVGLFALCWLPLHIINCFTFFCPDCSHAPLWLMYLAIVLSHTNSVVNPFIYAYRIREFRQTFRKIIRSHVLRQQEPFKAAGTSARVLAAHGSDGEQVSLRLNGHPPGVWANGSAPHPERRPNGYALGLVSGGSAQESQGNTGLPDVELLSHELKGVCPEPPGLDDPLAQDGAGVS
Cruzipain (Trypanosoma cruzi), sequence (P25779 123-467 limits assumed): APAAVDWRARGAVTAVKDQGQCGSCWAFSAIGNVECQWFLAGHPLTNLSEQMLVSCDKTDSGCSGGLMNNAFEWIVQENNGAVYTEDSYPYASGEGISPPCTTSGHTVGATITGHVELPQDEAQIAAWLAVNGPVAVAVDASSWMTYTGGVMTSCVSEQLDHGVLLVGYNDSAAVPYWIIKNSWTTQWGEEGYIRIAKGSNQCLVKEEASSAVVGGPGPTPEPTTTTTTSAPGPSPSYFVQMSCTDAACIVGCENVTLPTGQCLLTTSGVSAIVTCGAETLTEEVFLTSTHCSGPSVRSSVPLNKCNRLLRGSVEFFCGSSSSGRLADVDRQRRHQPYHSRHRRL

Activity [1]	Activity [2]	Ki (Adenosine receptor A2a)	Activity [3]	inhibition [4]	Activity [5]	Ratio Ki (Homo sapiens [6])	Ratio Ki (Homo sapiens [7])	Structure (SMILES)
8%	4%							N=C(NCCc1c[nH]c2ccccc12)Nc1ncccn1
		5900 nM						NC(=NCCc1c[nH]c2ccccc12)Nc1ncccn1
21%	3%							Cc1cc(C)nc(NC(=N)NCCc2ccsc2)n1
		400 nM						Cc1cc(C)nc(NC(N)=NCCc2ccsc2)n1
16%	19%	400 nM						Cc1cc(C)nc(NC(=N)NCCc2c[nH]c3ccccc23)n1
		200 nM			Active			Cc1cc(C)nc(NC(N)=NCCc2c[nH]c3ccc(F)cc23)n1
9%	10%	900 nM						COc1ccc(CCNC(=N)Nc2nc(C)cc(C)n2)cc1
20%	5%	600 nM						COc1ccc2c(CCNC(=N)Nc3nc(C)cc(C)n3)c[nH]c2c1
18%	25%		Active	inactive		50	50	Cc1cc(C)nc(NC(=N)NCCc2c[nH]c3ccc(F)cc23)n1

Second part, the compound before the results:

Structure (SMILES)	Activity [1]	Activity [2]	Ki (Adenosine receptor A2a)	Activity [3]	inhibition [4]	Activity [5]	Ratio Ki (Homo sapiens [6])	Ratio Ki (Homo sapiens [7])
Cc1cccc(Nc2nc3c([nH]2)c(=O)n(C)c(=O)n3C)c1	17%	6%	1200 nM					
CNc1ccccc1C(=O)/N=C(\N)Nc1nc(C)c2ccccc2n1	8%	15%	8800 nM					
Cc1cccc(O[C@H](C)C(=O)Nc2nc(-c3ccccc3)n[nH]2)c1				inactive	inactive			
Cc1ccc2nc(Nc3nc(C)cc(C)n3)[nH]c2c1	15%	12%	1300 nM	inactive		Not Active		
COc1ccc2c(c1)oc1c(-c3ccncc3)c(C#N)c(N)c(C#N)c12	28%	5%	2700 nM	inactive		Not Active		
COc1ccc(-c2cc(=O)[nH]c(Nc3ccccc3)n2)cc1OC	37%	4%	3600 nM					
Cc1cccc(O[C@H](C)C(=O)Nc2nnc(-c3ccccc3)[nH]2)c1						Not Active		
